Reference: ChEMBL document CHEMBL1649351, “Synthesis, in vitro antimicrobial and in vivo antitumor evaluation of novel pyrimidoquinolines and its nucleoside derivatives” (Eur J Med Chem, 2011)

Columns and labels:
[1] = test system: HeLa; assay: Antitumor activity against human HeLa cells xenografted in Swiss albino mouse assessed as increase mouse life span at 10 ug/kg, ip for 10 days relative to control; type: functional
[2] = test system: HepG2; assay: Antitumor activity against human HepG2 cells xenografted in Swiss albino mouse assessed as increase of mouse survival at 10 ug/kg, ip for 10 days (reference value: 22 +/- 1.90 day); type: functional
[3] = test system: Mus musculus; assay: Acute toxicity in human HepG2 cells xenografted ip dosed Swiss albino mouse assessed as mortality measured up to 2 weeks; type: organism-based; details: in vivo, 336 h
How it was run: (§1)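 Adult Swiss albino mice were fasted 12 h and randomised into groups of 10. Each group got one i.p. dose from a graded series, given at 1 ml/kg body weight; controls got vehicle alone. Food and water were returned right after dosing. Mortality was followed for up to two weeks, and LD50 was taken as the dose giving 50% mortality.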

[4] = test system: Pseudomonas aeruginosa; assay: Antibacterial activity against Pseudomonas aeruginosa at 50 mg/disk after 24 to 28 hrs by agar disk diffusion method; type: functional
[5] = test system: Escherichia coli; assay: Antibacterial activity against Escherichia coli at 50 mg/disk after 24 to 28 hrs by agar disk diffusion method; type: functional
[6] = test system: Lactococcus lactis; assay: Antibacterial activity against Streptococcus lactis at 50 mg/disk after 24 to 28 hrs by agar disk diffusion method; type: functional
[7] = test system: Nakaseomyces glabratus; assay: Antifungal activity against Candida glabrata at 50 mg/disk after 5 days by agar disk diffusion method; type: functional
[8] = test system: HepG2; assay: Antitumor activity against human HepG2 cells xenografted in Swiss albino mouse assessed as increase mouse life span at 10 ug/kg, ip for 10 days relative to control; type: functional
[9] = test system: Candida albicans; assay: Antifungal activity against Candida albicans at 50 mg/disk after 5 days by agar disk diffusion method; type: functional
[10] = test system: Bacillus subtilis; assay: Antibacterial activity against Bacillus subtilis at 50 mg/disk after 24 to 28 hrs by agar disk diffusion method; type: functional
[11] = test system: HeLa; assay: Antitumor activity against human HeLa cells xenografted in Swiss albino mouse assessed as increase of mouse survival at 10 ug/kg, ip for 10 days (reference value: 22 +/- 1.90 day); type: functional
[12] = test system: Mus musculus; assay: Acute toxicity in human HeLa cells xenografted ip dosed Swiss albino mouse assessed as mortality measured up to 2 weeks; type: organism-based; details: in vivo, 336 h; how it was run: as §1

SMILES | Activity [1] [%] | Survival [2] [days] | LD50 [3] [mg/kg] | diameter of the inhibition zone (DIZ) [4] [mm] | diameter of the inhibition zone (DIZ) [5] [mm] | diameter of the inhibition zone (DIZ) [6] [mm] | diameter of the inhibition zone (DIZ) [7] [mm] | Activity [8] [%] | diameter of the inhibition zone (DIZ) [9] [mm] | diameter of the inhibition zone (DIZ) [10] [mm] | Survival [11] [days] | LD50 [12] [mg/kg]
CSc1nc2c(c(=O)[nH]1)C(c1ccc([N+](=O)[O-])cc1)C1=C(CC(C)(C)CC1=O)N2[C@@H]1O[C@H](CO)[C@@H](O)[C@H](O)[C@H]1O (some centres not stated) | 61 | 38 | 0.115 | 23 | 23 | 19 | 9 | 60 | 8 | 21 | 36 | 0.119
CSc1nc2c(c(=O)n1C)C(c1ccc([N+](=O)[O-])cc1)C1=C(CC(C)(C)CC1Cl)N2 (configuration not stated) | 45 | 33 | 0.1 | 14 | 15 | 13 | 9 | 48 | 10 | 14 | 31 | 0.103
CSc1nc2c(c(=O)[nH]1)C(c1ccc([N+](=O)[O-])cc1)C1=C(CC(C)(C)CC1=O)N2[C@@H]1OC[C@@H](O)[C@@H](O)[C@@H]1O (some centres not stated) | 66 | 37 | 0.11 | 23 | 24 | 18 | 8 | 60 | 7 | 20 | 38 | 0.116
Cc1cn2c(=O)c3c(nc2n1N)NC1=C(C(=O)CC(C)(C)C1)C3c1ccc([N+](=O)[O-])cc1 (configuration not stated) | 51 | 37 | 0.093 | 23 | 24 | 22 | 10 | 56 | 9 | 19 | 34 | 0.09
CSc1nc2c(c(=O)n1C)C(c1ccc([N+](=O)[O-])cc1)C1=C(CC(C)(C)CC1=O)N2 (configuration not stated) | 48 | 34 | 0.098 | 14 | 15 | 13 | 6 | 50 | 8 | 15 | 28 | 0.111
CC1(C)CC(=O)C2=C(C1)Nc1nc(N/N=C\c3ccc(Cl)cc3)[nH]c(=O)c1C2c1ccc([N+](=O)[O-])cc1 (configuration not stated) | 50 | 37 | 0.096 | 17 | 18 | 17 | 6 | 53 | 7 | 16 | 32 | 0.09
